Source: PubChem BioAssay
HTRA1 inhibitor: blocks human HTRA1 serine peptidase; Q92743; recombinant HTRA1, FP-rhodamine activity-based probe, fluorescence polarization; inhibition, % at 5.96 µM; actives 0.5% (n = 340,000); AID 504803; in the data active means inhibition above about 36%;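 further: 0% = enzyme with DMSO and 100% = wells lacking enzyme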
Target sequence (Q92743 whole entry, looked up): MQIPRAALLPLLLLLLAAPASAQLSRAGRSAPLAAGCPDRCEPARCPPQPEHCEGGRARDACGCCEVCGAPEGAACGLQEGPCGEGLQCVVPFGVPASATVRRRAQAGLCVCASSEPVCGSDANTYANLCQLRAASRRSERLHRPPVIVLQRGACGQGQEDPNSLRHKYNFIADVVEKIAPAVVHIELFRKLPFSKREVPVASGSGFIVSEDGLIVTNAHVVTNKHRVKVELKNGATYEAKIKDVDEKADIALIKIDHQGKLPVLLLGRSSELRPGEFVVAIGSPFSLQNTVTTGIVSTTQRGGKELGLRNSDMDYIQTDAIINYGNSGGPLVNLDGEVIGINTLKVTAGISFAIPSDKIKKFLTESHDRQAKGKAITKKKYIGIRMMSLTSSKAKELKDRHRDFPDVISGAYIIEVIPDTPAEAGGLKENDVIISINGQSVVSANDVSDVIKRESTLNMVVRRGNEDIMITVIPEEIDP
PRMT1 FP inh: blocks human protein arginine methyltransferase 1; recombinant PRMT1, activity-based probe fluorescence polarization; inhibition, % at 2.79 µM; actives 1.3% (n = 370,000); AID 652257;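 active means inhibition above about 21% made by adding two undisclosed values, limit read from the data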
SIAE primary: human SIAE inhibition, primary screen | SIAE FP-Rh probe binding, fluorescence polarization | actives 0.69% (n = 370,000) | inhibition, % at 9.66 µM | AID 1053197 | Q9HAT2;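 active means inhibition above a cutoff: mean of compounds within the control limits plus 3 SD of those, cut at about 17% in these data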;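 further: 0% = plate median of compound wells and 100% = probe without SIAE protein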
mABHD4 FP: ABHD4 (mouse) inhibition, primary FP screen | Q8VD66 | purified mABHD4, FP-Rh probe fluorescence polarization | inhibition, % at 8.92 µM | AID 720543 | actives 0.54% (n = 370,000);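 active means inhibition exceeding the mean over every tested compound plus 3 SD, cut at about 30% in these data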;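 further: 0% = plate median of compound wells and 100% = S159A mutant with DMSO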
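Test system: mABHD4 protein | Buffer or medium: HEPES pH 7.0 buffer, 150 mM NaCl, 0.01% Pluronic F-127 | Probe or stimulus: FP-Rh fluorescent activity-based probe, added after compound pre-incubation | Timing: Pre-incubation 45 min, probe exposure 60 min, at 25 °C | Technique: Fluorescence polarization, excitation 525 nm, emission 598 nm, BODIPY TMR filters | Repeats: Single well per compound (singlicate)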
TCR CD3 inh: human TCR-CD3 binding inhibition; inhibition, % at 9.4 µM; AID 651800; TAMRA-labeled TCR probe fluorescence, biochemical; actives 0.37% (n = 360,000); in the data active means inhibition above about 19%;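 further: recombinant mutant TCR 2C K166C tagged with TAMRA read by polarization; 0% = receptor in buffer alone and 100% = receptor with positive control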
SIAE inh conf: human SIAE inhibition, confirmation | shares compounds with SIAE primary | inhibition, % at 9.66 µM | actives 13% (n = 2,300) | SIAE FP-Rh activity-based probe, fluorescence polarization;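 active means mean inhibition of the replicates above the hit cutoff set in the primary screen, cut at about 17% in these data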;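 further: 0% = SIAE with DMSO and probe and 100% = probe without SIAE; inhibitors lower polarization as more probe stays unbound to SIAE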
An asterisk follows results filed as active. Compounds with a hit are over-represented: about 2.5% of the library has one in this group of screens.

`Clc1ccc(SCc2csc(N3CCOCC3)n2)cc1` gave HTRA1 inhibitor 0, PRMT1 FP inh -1, SIAE primary 18*, mABHD4 FP 0, TCR CD3 inh 5 and SIAE inh conf -1.
For Cc1nc2cc(C(=O)N3CCN(C(=O)OCc4ccccc4)CC3)ccc2n1C1CCCC1 the results were PRMT1 FP inh -7, SIAE primary 0 and mABHD4 FP -1.
CCOC(=O)N1CCC(NC(=O)C2CCN(C(=O)N3CC(C)Oc4ccccc43)CC2)CC1 (centres undefined) was read as HTRA1 inhibitor 0, PRMT1 FP inh 0, SIAE primary 20*, mABHD4 FP 0, TCR CD3 inh -6 and SIAE inh conf -5.
`Brc1ccc(Cn2nnc(-c3ccc(N4CCOCC4)cc3)n2)cc1` gave PRMT1 FP inh 0, SIAE primary -11 and mABHD4 FP 2.
For CCn1c(COc2ccc(Cl)cc2)nnc1SCC(=O)Nc1ccccc1-c1ccccc1 the results were PRMT1 FP inh -9, SIAE primary -2 and mABHD4 FP -9.
COc1ccc(/C=N/n2c(-c3ccccc3)n[nH]c2=S)cc1 was read as HTRA1 inhibitor 4, PRMT1 FP inh 2, SIAE primary 22*, mABHD4 FP 5, TCR CD3 inh 4 and SIAE inh conf 0.
`CC1(C(=O)N2CCC(Oc3cccnc3)CC2)CC1` gave PRMT1 FP inh 0, SIAE primary -1 and mABHD4 FP -3.
For COc1ccc(CNc2cccc3[nH]c(C(F)(F)F)nc23)cc1 the results were HTRA1 inhibitor 18, PRMT1 FP inh 1, SIAE primary 15, mABHD4 FP 15 and TCR CD3 inh 2.
`O=C(NCc1ccccc1)OCCCN1C(=O)CCC12CCCCC2` gave PRMT1 FP inh 1, SIAE primary 3 and mABHD4 FP 3.
`CCOc1ccc(-n2c(SCC(=O)Nc3cccc4ccccc34)nnc2-c2ccco2)cc1` gave PRMT1 FP inh 8, SIAE primary -3 and mABHD4 FP -12.
Screening CCN1CCc2c(sc(NC(=S)NC(=O)c3ccc(Cl)cc3)c2C(N)=O)C1 returned HTRA1 inhibitor 0, PRMT1 FP inh -2, SIAE primary 18*, mABHD4 FP 8, TCR CD3 inh -3 and SIAE inh conf 1.
`COc1cccc(CNc2nccs2)c1O` gave HTRA1 inhibitor -5, PRMT1 FP inh 0, SIAE primary 18*, mABHD4 FP 3, TCR CD3 inh 4 and SIAE inh conf 1.
Screening CCOc1cc(/C=N/Nc2ccc(C(=O)O)cc2)ccc1OC(=O)c1ccccc1C returned HTRA1 inhibitor 1, PRMT1 FP inh -3, SIAE primary 26*, mABHD4 FP 0, TCR CD3 inh 1 and SIAE inh conf 31*.
`COc1ccc(/C=C/C(=O)NC(=S)NNC(=O)c2cccnc2)cc1` gave HTRA1 inhibitor 2, PRMT1 FP inh -2, SIAE primary 21*, mABHD4 FP 11, TCR CD3 inh 17 and SIAE inh conf 1.
COc1ccccc1CCn1cnc(-c2ccc(F)cc2)c1CC(C)C was read as PRMT1 FP inh 3, SIAE primary 8, mABHD4 FP 5 and TCR CD3 inh -4.
Screening N#CCc1ccc(OC[C@@H](O)CN2CCC(C(O)(c3ccccc3)c3ccccc3)CC2)cc1 returned PRMT1 FP inh -4, SIAE primary 0 and mABHD4 FP 5.
Screening CCc1nc2ccc(C(=O)NCCc3ccccn3)cn2c1N(C)Cc1ccc(N(C)C)cc1 returned PRMT1 FP inh 2, SIAE primary 23*, mABHD4 FP 3, TCR CD3 inh -2 and SIAE inh conf 4.
COc1ccc(-c2cc(C(F)(F)F)nc(N3CCN(C)CC3)n2)cc1OC was read as HTRA1 inhibitor -2, PRMT1 FP inh -1, SIAE primary 1, mABHD4 FP 4 and TCR CD3 inh 1.
Screening S=c1[nH]c(-c2ccccc2)cn1/N=C/c1ccccc1Br returned HTRA1 inhibitor -1, PRMT1 FP inh 11, SIAE primary -6, mABHD4 FP 5 and TCR CD3 inh -4.
Screening COC(=O)[C@]12C[C@H](CC(=O)NCc3cccc(C(F)(F)F)c3)C(=O)N(Cc3ccco3)C1=C[C@H](C(C)C)O[C@@H]2C1CC1 returned PRMT1 FP inh 0, SIAE primary 1 and mABHD4 FP -5.
`COc1ccc(N2C(=O)CSC2c2cccc(OC)c2OC)cc1` (centres undefined) gave HTRA1 inhibitor 0, PRMT1 FP inh 1, SIAE primary 23*, mABHD4 FP 6, TCR CD3 inh 7 and SIAE inh conf -8.
Screening COc1cc(NC(C)CCCNC(C)C)c2ncccc2c1OC (centres undefined) returned HTRA1 inhibitor 6, PRMT1 FP inh 2, SIAE primary 9, mABHD4 FP 16 and TCR CD3 inh 2.
COc1ccccc1C1CC(c2ccco2)=NN1c1ccccc1 (centres undefined) was read as HTRA1 inhibitor 10, PRMT1 FP inh 1, SIAE primary 17*, mABHD4 FP 3, TCR CD3 inh 2 and SIAE inh conf -2.
`OC(c1ccccc1)(c1ccccc1)C1CCN(CCCOc2ccc(Br)cc2)CC1` gave PRMT1 FP inh -3, SIAE primary -1 and mABHD4 FP 14.
For Nc1cc(N)cc(-c2nc3ccccc3o2)c1 the results were HTRA1 inhibitor 16, PRMT1 FP inh -2, SIAE primary 25*, mABHD4 FP 24, TCR CD3 inh 0 and SIAE inh conf 2.
For C(=C\c1ccccc1)/CSc1nnc(-c2cccnc2)o1 the results were HTRA1 inhibitor 0, PRMT1 FP inh 3, SIAE primary 21*, mABHD4 FP -18, TCR CD3 inh -2 and SIAE inh conf 1.
For CCCC[C@@H]1C(=O)N2N=Cc3cc(C)c(C)cc3[C@H]2N2N=Cc3cc(C)c(C)cc3[C@@H]12 the results were PRMT1 FP inh 5, SIAE primary -11 and mABHD4 FP -12.
`CC(C)c1ccc(NC(=O)O[C@@H]2CC[C@@]34CCCN3C(=O)CCC[C@H]4C2)cc1` gave PRMT1 FP inh 1, SIAE primary 1 and mABHD4 FP 1.
For Cc1ccc(S(=O)(=O)n2nc(OC(=O)C3CCCCC3)cc2N)cc1 the results were HTRA1 inhibitor 4, PRMT1 FP inh 5, SIAE primary 36*, mABHD4 FP 1, TCR CD3 inh 1 and SIAE inh conf 38*.
